PubChem BioAssay AID775 (SRMLSC, 2007)
Out of some 130,000 compounds screened, about 900 (0.69%) were called active. The sample as a whole holds a higher share of actives than the screen did. A number with no mark means an inactive call.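 Rule for the calls: active = inhibition above a set limit, placed 3 SD over the median of all compounds (cut at about 26% in these data); inactive = the rest.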

Test: rescue of nicotinamide-shortened yeast lifespan – S. cerevisiae, OD615, primary screen (AID 775);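 note: 0% = nicotinamide-treated wells and 100% = cells grown without nicotinamide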
Conditions: S. cerevisiae growth with nicotinamide, at 10 µM, hits give high values, deaD strain in restrictive glucose medium
In short: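 assay system = DeaD-strain S. cerevisiae | buffer or medium = restrictive glucose medium | reagent = 1.5 mM nicotinamide | compound = 10 µM single point, 0.25% DMSO | incubation = 48 h compound exposure at 30 °C, humidified | signal = OD615 measurement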

| Structure (SMILES) | inhibition of the nicotinamide effect |
| --- | --- |
| CCC(=NC1CC(C)(C)NC(C)(C)C1)C1=C(O)CC(C)(C)CC1=O | 36.4% (active) |
| Cc1nnc(C)n1/N=C/c1ccc(C(C)C)cc1 | 1.31% |
| O=C(Cc1ccccc1)NNC1CC(=O)N(c2ccc(Br)cc2)C1=O (stereo unspecified) | -4.42% |
| CC1(C)CC(=O)C=C(NC2CC(C)(C)NC(C)(C)C2)C1 | 5.33% |
| COc1ccc(-c2cc(C(F)(F)F)nc(S(C)(=O)=O)n2)cc1OC | 48.9% (active) |
| Cc1cccc(C(=O)c2cccc(C)c2)c1 | -6.29% |
| Cc1nc2ccccc2n1CC(=O)N/N=C/c1cccs1 | 2.27% |
| Cc1cc(/C=C(/C#N)C(=O)Nc2ccc(Cl)cc2)c(C)n1-c1cccnc1 | 0.59% |
| COc1ccc(C(CC(=O)c2ccccc2)S(=O)(=O)c2ccccc2)cc1 (stereo unspecified) | -1.04% |
| COc1ccc(C2=NOC(COC(=O)c3ccc4ccccc4n3)C2)cc1 (stereo unspecified) | -3.92% |
| COc1ccc(S(=O)(=O)Nc2c(C)n(C)n(-c3ccccc3)c2=O)cc1 | -9.71% |
| Cc1cc(Cl)ccc1NC(=S)NCCCN1CCCC1=O | 3.7% |
| COC(=O)C1=CN(C)C=C(C(=O)OC)C1c1ccc(Cl)cc1Cl | -5.36% |
| Cc1ccccc1N/C(SCc1ccc(Cl)cc1)=C(/C#N)C(N)=O | 1.27% |
| O=C(O)c1cccc(N2C(=O)Nc3ccccc3N2O)c1 | 4.66% |
| O=C(COC(=O)c1cc(=O)[nH]c2ccccc12)Nc1nc(-c2cccc(Br)c2)cs1 | -0.45% |
| CCc1ccc2c(c1)C(c1ccc([N+](=O)[O-])cc1)=NNC(c1ccccc1)=N2 | -1.67% |
| C/C(=N/NC(=O)c1ccc(Br)o1)c1ccc(C)o1 | -2.27% |
| COC(=O)c1ccc(NC(=O)Nc2ccc(C)cc2)cc1 | -13.6% |
| CCC(NC(=O)c1ccccc1NC(=O)c1ccccc1)C(=O)NNC(=O)CSc1nc2ccccc2o1 (stereo unspecified) | -3.91% |
| COc1cccc(NC(=O)Cc2ccc(C)cc2)c1 | -12.4% |

| Structure (SMILES) | inhibition of the nicotinamide effect |
| --- | --- |
| CN(c1ccccc1)c1nc(N)c([N+](=O)[O-])c(NCc2ccco2)n1 | 8.11% |
| COc1ccc(CC(=O)Nc2ccc3c(c2)CCC3)cc1S(=O)(=O)N1CCOCC1 | 61% (active) |
| O=C1Nc2cc(Cl)c(Cl)cc2N(O)N1c1cc(Cl)cc(Cl)c1 | 110% (active) |
| Cc1ccc(NN=C2C(=O)OC(C)(C)OC2=O)c(C)c1 | -2.15% |
| COc1cccc(NC(=O)CC(c2ccc(OC(C)C)cc2)c2ccccc2OC)c1 (stereo unspecified) | 9.84% |
| O=C(Cc1ccccc1)NCc1ccc(F)cc1 | -0.44% |
| CCCN1Cc2cccc(C(=O)Nc3ccc(S(=O)(=O)N4CCCCCC4)cc3)c2C1=O | -3.05% |
| N#C/C(=C\c1ccccc1C(F)(F)F)C(=O)Nc1ccccc1F | 6.56% |
| COc1ccc(C(=O)NNS(=O)(=O)c2ccc(C)cc2)cc1 | 3.8% |
| CCCCSc1[nH]c(=O)c(C(=O)OCC)cc1C#N | 35.7% (active) |
| Cc1cc(C(=O)N/N=C/c2cc([N+](=O)[O-])cc(C)c2O)n[nH]1 | -1.48% |
| O=C(OC1CCOC1=O)c1cccc(S(=O)(=O)Nc2ccc(F)cc2)c1 (stereo unspecified) | 1.4% |
| CC(=O)Nc1ccc(S(=O)(=O)NC2(C(F)(F)F)C(=O)Nc3c2c(=O)[nH]c(=O)n3Cc2ccccc2)cc1 (stereo unspecified) | 2.33% |
| CC1(C)CC(=O)C(N=Nc2ccc(S(=O)(=O)N3CCCCCC3)cc2)=C(O)C1 | -0.81% |
| O=C(/C=C/Sc1ncn[nH]1)c1ccc(Cl)cc1 | 44.7% (active) |
| CC(C)C(C)(C#N)NC(=O)CSc1nc2scc(-c3ccccc3)c2c(=O)[nH]1 (stereo unspecified) | 7.12% |
| Cc1sc(NC(=S)NC(=O)c2cccs2)nc1-c1ccc(CC(C)C)cc1 | -13.7% |
| Cc1c(NC(=S)NCc2ccc(F)cc2)cccc1[N+](=O)[O-] | 0.2% |
| N#CCSc1nc2ccccc2c(=O)n1-c1ccccc1 | -7.51% |
| CC1Cc2ccccc2N1C(=O)CSc1nc2ccccc2o1 (stereo unspecified) | -13.2% |
| COCCn1c(=O)[nH]c(=O)c2cc(C(=O)c3cc(OC)ccc3O)cnc21 | -5.05% |

| Structure (SMILES) | inhibition of the nicotinamide effect |
| --- | --- |
| Cc1cccc(N2Cc3ccccc3C2=NC(=O)c2ccc(Cl)nc2)c1 | 34.6% (active) |
| Cc1nn(CC(=O)Nc2ccc(N(C)C)cc2)c(C)c1[N+](=O)[O-] | -0.66% |
| Cc1ccc(NC(=O)CCC(=O)N/N=C/c2ccco2)c(C)c1 | 0.43% |
| O=c1c2ccccc2nc(CSc2nnnn2-c2ccccc2)n1-c1ccccc1 | -5.7% |
| O=C(Oc1ccc([N+](=O)[O-])cc1)c1ccc2ccccc2n1 | 75.9% (active) |
| Cn1cc([N+](=O)[O-])c(C(=O)Nc2cnn(Cc3ccc(F)cc3)c2)n1 | 10.4% |
| CC(C)CNC(=S)NC(=O)c1ccc(Cl)cc1 | -5.06% |
| Cc1cccc(N2CCN(C(=O)c3cccc(S(=O)(=O)N4CCc5ccccc5C4)c3)CC2C)c1 (stereo unspecified) | 9.33% |
| O=C(N/N=C/c1ccccn1)C12CC3CC(CC(C3)C1)C2 | 3.48% |
| O=C(/C=C/c1ccccc1[N+](=O)[O-])NCC1CCCO1 (stereo unspecified) | 1.94% |
| Cc1ccc(S(=O)(=O)N(CC(=O)Nc2cccc([N+](=O)[O-])c2)Cc2ccc(Cl)cc2)cc1 | -5.04% |
| Nc1nc(SCC(=O)NNc2c(Cl)cc(Cl)cc2Cl)n[nH]1 | 1.57% |
| Cc1cccc(CC(=O)N2CCN=C2SCc2ccc([N+](=O)[O-])cc2)c1 | -1.98% |
| CC(C)Oc1c(Br)cc(Br)cc1/C=N/NC(N)=S | 0.87% |
| Cc1cccc(OP(=O)(Nc2c(C)n(C)n(-c3ccccc3)c2=O)Oc2cccc(C)c2)c1 | 0% |
| Oc1c(CN2CCN(c3ccc(F)cc3)CC2)cc(Cl)c2cccnc12 | -13.6% |
| CCOC(=O)NN1C(=O)c2ccccc2NC1c1cccc(O)c1 (stereo unspecified) | -1.57% |
| Oc1ccc(Br)cc1C=Nc1ccc2[nH]ncc2c1 | 40.4% (active) |
| CC(=O)c1c(O)cc2n(c1=O)-c1ccc(Cl)cc1C2(C)C | 50.9% (active) |
| COc1ccc(/C=C(/CC(=O)Nc2ccc(C)cc2)c2nc3ccccc3s2)cc1 | -0.84% |
| COc1ccc(NC(=O)/C(Cl)=C(/Cl)S(=O)Cc2ccc(C)cc2)cn1 (stereo unspecified) | 45.5% (active) |

| Structure (SMILES) | inhibition of the nicotinamide effect |
| --- | --- |
| O=C(OCc1ccc(Br)cc1)c1cccc(-c2nnc(-c3ccccc3)o2)c1 | 10.4% |
| Cc1ccc(C(=O)OC2=CC(=O)CC(C)(C)C2)cc1 | 72.5% (active) |
| CCCn1c(=O)c(-c2ccccc2)c(O)c2ccccc21 | 3.34% |
| O=C(/C=C/c1cccc([N+](=O)[O-])c1)NCCSCc1ccco1 | -4.01% |
| CCN(CC(=O)NCCc1ccccc1)S(=O)(=O)c1ccc(C)cc1 | 5.67% |
| Cc1c(NS(=O)(=O)c2ccc(NC3CCCC3)c([N+](=O)[O-])c2)c(=O)n(-c2ccccc2)n1C | -2.8% |
| COc1cc(/C=N\NC(=O)c2nonc2N)c(OC)cc1Br | 5.5% |
| COC(=O)c1ccccc1SC1CC(=O)N(c2cccc(C)c2)C1=O (stereo unspecified) | -3.77% |
| COc1ccc(COC(=O)N/N=C(\C)CC(=O)Nc2ccc(Cl)cc2)cc1 | -3.92% |
| COC(=O)c1ccccc1OCC(=O)N1CCN(c2ccc(Cl)cc2)CC1 | -19.3% |
| COc1ccc(NC(=O)COC(=O)c2ccc(NS(=O)(=O)/C=C/c3ccccc3)cc2)cc1 | 3.99% |
| CCCN1Cc2cccc(C(=O)NCc3ccccc3)c2C1=O | -14.6% |
| Cc1ccc(OCCOCCOc2ccc(Br)cc2/C=N\NC(=O)c2ccncc2)cc1 | -1.41% |
| O=C(/C=C\NCC(=O)c1ccccc1)c1ccccc1 | 3.73% |
| O=C(O)C1CC(=O)N(Cc2cccnc2)C1 (stereo unspecified) | -1.28% |
| CCOC(=O)C(C)Sc1nnc(CSc2nc3nc(C)cc(C)n3n2)o1 (stereo unspecified) | -1.15% |
| O=C1OC(c2ccc(Cl)cc2)=N/C1=C\c1cccnc1 | 20.7% |
| O=C(c1cccc(S(=O)(=O)N2CCOCC2)c1)N1CCOCC1 | 4.86% |
